Measurements published in ChEMBL document CHEMBL4368884, “Structure-activity relationship of the cinnamamide family of antibiotic potentiators for methicillin-resistant Staphylococcus aureus (MRSA)” (Medchemcomm, 2018).

system: Staphylococcus aureus; assay: Potentiation of oxacillin-induced antibacterial activity against Staphylococcus aureus MRSA252 assessed as oxacillin MIC at 20 uM (reference value: 256 ug/ml); assay type: functional; settings: not given

SMILES | MIC
Cc1ccc(S(=O)(=O)N(CCO)c2ccccc2CN(C)C(=O)CCc2ccc(Cl)cc2)cc1 | ≥ 256 µg/mL
Cc1ccc(S(=O)(=O)N(CCO)c2ccccc2CN(C)C(=O)/C=C/c2ccc(F)cc2)cc1 | ≥ 256 µg/mL
Cc1ccc(S(=O)(=O)N(CCO)c2ccccc2CNC(=O)/C=C/c2ccc(C(F)(F)F)cc2)cc1 | ≥ 256 µg/mL
CN(C/C=C/c1ccccc1)Cc1ccccc1N(CCO)S(=O)(=O)c1ccc(C(F)(F)F)cc1 | 32 µg/mL
CN(Cc1ccccc1N(CCO)S(=O)(=O)c1ccc2c(c1)OCCO2)C(=O)/C=C/c1ccc(C(F)(F)F)cc1 | 64 µg/mL
Cc1ccc(S(=O)(=O)N(CCO)c2ccccc2CN(C(=O)/C=C/c2ccc(C(F)(F)F)cc2)C(C)C)cc1 | ≥ 256 µg/mL
Cc1ccc(S(=O)(=O)N(CCO)c2ccccc2CN(C/C=C/c2ccc(Cl)cc2)CC(C)C)cc1 | 128 µg/mL
CN(C/C=C/c1ccc(Cl)cc1)Cc1ccccc1N(CCO)S(=O)(=O)c1ccc(Cl)cc1 | 16 µg/mL
CN(Cc1ccccc1N(CCO)S(=O)(=O)c1ccc(C#N)cc1)C(=O)/C=C/c1ccc(C(F)(F)F)cc1 | 32 µg/mL
Cc1ccc(S(=O)(=O)N(CCO)c2ccccc2CN(C)C(=O)/C=C/c2ccc(-c3ccc(Cl)cc3)o2)cc1 | ≥ 256 µg/mL
CN(Cc1ccccc1)Cc1ccccc1N(CCO)S(=O)(=O)c1ccc(C(F)(F)F)cc1 | ≥ 256 µg/mL
Cc1ccc(S(=O)(=O)N(CCO)c2ccccc2CN(C)C(=O)c2ccc(Cl)cc2)cc1 | ≥ 256 µg/mL
CN(C/C=C/c1ccc(Cl)cc1)Cc1ccccc1N(CCO)S(=O)(=O)Cc1ccccc1 | ≥ 256 µg/mL
CN(C/C=C/c1ccc(Cl)cc1)Cc1ccccc1N(CCO)S(=O)(=O)c1ccc(C(F)(F)F)cc1 | 64 µg/mL
Cc1ccc(S(=O)(=O)N(CCO)c2ccccc2C(=O)N(C)C/C=C/c2ccc(Cl)cc2)cc1 | ≥ 256 µg/mL
COc1ccc(S(=O)(=O)N(CCO)c2ccccc2CN(C)C/C=C/c2ccc(Cl)cc2)cc1 | 128 µg/mL

Second part, the molecule after the results:

MIC | SMILES
32 µg/mL | Cc1ccc(S(=O)(=O)N(CCO)c2ccccc2CN(C)C/C=C/c2ccc(Cl)c(Cl)c2)cc1
≥ 256 µg/mL | Cc1ccc(S(=O)(=O)N(CCO)c2ccccc2CN(C)C(=O)COc2ccc(Cl)cc2)cc1
256 µg/mL | CN(Cc1ccccc1N(CCO)S(=O)(=O)c1cccs1)C(=O)/C=C/c1ccc(Cl)cc1
64 µg/mL | Cc1ccc(/C=C/C(=O)N(C)Cc2ccccc2N(CCO)S(=O)(=O)c2ccc(C)cc2)cc1
≥ 256 µg/mL | Cc1ccc(S(=O)(=O)N(CCO)c2ccccc2CN(C(=O)/C=C/c2ccc(C(F)(F)F)cc2)C2CC2)cc1
≥ 256 µg/mL | Cc1ccc(S(=O)(=O)N(CCO)c2ccccc2CN(C)C/C=C/c2ccccc2)cc1
≥ 256 µg/mL | CC(=O)Nc1ccc(S(=O)(=O)N(CCO)c2ccccc2CN(C)C/C=C/c2ccc(Cl)cc2)cc1
32 µg/mL | CN(Cc1ccccc1N(CCO)S(=O)(=O)c1ccc(OC(F)(F)F)cc1)C(=O)/C=C/c1ccc(C(F)(F)F)cc1
128 µg/mL | COc1ccc(S(=O)(=O)N(CCO)c2ccccc2CN(C/C=C/c2ccc(Cl)cc2)CC(C)C)cc1
32 µg/mL | CC(C)c1ccc(S(=O)(=O)N(CCO)c2ccccc2CN(C)C(=O)/C=C/c2ccc(C(F)(F)F)cc2)cc1

system: Staphylococcus aureus; assay: Growth inhibition of Staphylococcus aureus MRSA252; assay type: organism-based; settings: in vitro
Summary of the method: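 Compound alone was two-fold serially diluted in cation-adjusted Mueller-Hinton II broth containing 2.4% DMSO. Bacteria were inoculated at 5 × 10⁵ CFU mL⁻¹ and incubated at 36 °C for 16–20 h. The MIC was read in triplicate.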

SMILES | growth inhibition (GI)
Cc1ccc(S(=O)(=O)N(CCO)c2ccccc2CN(C)C(=O)CCc2ccc(Cl)cc2)cc1 | Non-Toxic
Cc1ccc(S(=O)(=O)N(CCO)c2ccccc2CN(C)C/C=C/c2ccc(Cl)c(Cl)c2)cc1 | Non-Toxic
Cc1ccc(S(=O)(=O)N(CCO)c2ccccc2CN(C)C(=O)COc2ccc(Cl)cc2)cc1 | Non-Toxic
Cc1ccc(S(=O)(=O)N(CCO)c2ccccc2CN(C)C(=O)/C=C/c2ccc(F)cc2)cc1 | Non-Toxic
Cc1ccc(S(=O)(=O)N(CCO)c2ccccc2CNC(=O)/C=C/c2ccc(C(F)(F)F)cc2)cc1 | Non-Toxic
CN(C/C=C/c1ccccc1)Cc1ccccc1N(CCO)S(=O)(=O)c1ccc(C(F)(F)F)cc1 | Non-Toxic
CN(Cc1ccccc1N(CCO)S(=O)(=O)c1ccc2c(c1)OCCO2)C(=O)/C=C/c1ccc(C(F)(F)F)cc1 | Non-Toxic
CN(Cc1ccccc1N(CCO)S(=O)(=O)c1cccs1)C(=O)/C=C/c1ccc(Cl)cc1 | Non-Toxic
Cc1ccc(/C=C/C(=O)N(C)Cc2ccccc2N(CCO)S(=O)(=O)c2ccc(C)cc2)cc1 | Non-Toxic
Cc1ccc(S(=O)(=O)N(CCO)c2ccccc2CN(C(=O)/C=C/c2ccc(C(F)(F)F)cc2)C(C)C)cc1 | Non-Toxic
Cc1ccc(S(=O)(=O)N(CCO)c2ccccc2CN(C/C=C/c2ccc(Cl)cc2)CC(C)C)cc1 | Non-Toxic
CN(C/C=C/c1ccc(Cl)cc1)Cc1ccccc1N(CCO)S(=O)(=O)c1ccc(Cl)cc1 | Non-Toxic
Cc1ccc(S(=O)(=O)N(CCO)c2ccccc2CN(C(=O)/C=C/c2ccc(C(F)(F)F)cc2)C2CC2)cc1 | Non-Toxic
CN(Cc1ccccc1N(CCO)S(=O)(=O)c1ccc(C#N)cc1)C(=O)/C=C/c1ccc(C(F)(F)F)cc1 | Non-Toxic
Cc1ccc(S(=O)(=O)N(CCO)c2ccccc2CN(C)C/C=C/c2ccccc2)cc1 | Non-Toxic
Cc1ccc(S(=O)(=O)N(CCO)c2ccccc2CN(C)C(=O)/C=C/c2ccc(-c3ccc(Cl)cc3)o2)cc1 | Non-Toxic
CC(=O)Nc1ccc(S(=O)(=O)N(CCO)c2ccccc2CN(C)C/C=C/c2ccc(Cl)cc2)cc1 | Non-Toxic
CN(Cc1ccccc1)Cc1ccccc1N(CCO)S(=O)(=O)c1ccc(C(F)(F)F)cc1 | Non-Toxic
Cc1ccc(S(=O)(=O)N(CCO)c2ccccc2CN(C)C(=O)c2ccc(Cl)cc2)cc1 | Non-Toxic
CN(C/C=C/c1ccc(Cl)cc1)Cc1ccccc1N(CCO)S(=O)(=O)Cc1ccccc1 | Non-Toxic
CN(Cc1ccccc1N(CCO)S(=O)(=O)c1ccc(OC(F)(F)F)cc1)C(=O)/C=C/c1ccc(C(F)(F)F)cc1 | Non-Toxic
CN(C/C=C/c1ccc(Cl)cc1)Cc1ccccc1N(CCO)S(=O)(=O)c1ccc(C(F)(F)F)cc1 | Non-Toxic
COc1ccc(S(=O)(=O)N(CCO)c2ccccc2CN(C/C=C/c2ccc(Cl)cc2)CC(C)C)cc1 | Non-Toxic
CC(C)c1ccc(S(=O)(=O)N(CCO)c2ccccc2CN(C)C(=O)/C=C/c2ccc(C(F)(F)F)cc2)cc1 | Non-Toxic
Cc1ccc(S(=O)(=O)N(CCO)c2ccccc2C(=O)N(C)C/C=C/c2ccc(Cl)cc2)cc1 | Non-Toxic
COc1ccc(S(=O)(=O)N(CCO)c2ccccc2CN(C)C/C=C/c2ccc(Cl)cc2)cc1 | Non-Toxic
